Results from article PMC3640342 (Pharmaceutical research, 2013).
Values after ≈ are worked out from the molar mass of the structure shown. Values joined by “and” are separate entries in the source; they are usually repeats but may differ in a detail not shown here. Equal values may be shown once. Read-outs that look alike come from different tables or passages of the source.

Legend:
[1] = test system: FVB mice; experiment: Drug tolerance / lethal toxicity on repeated dosing in liquid diet; assay type: in vivo
[2] = test system: human plasma; conditions: human plasma, 1 μM
[3] = test system: rat liver microsomes; experiment: Hepatic microsomal stability, rat; assay type: in vitro ADME; conditions: 1 μM; for t1/2: NADPH
How it was run: (§1)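 Liver microsomes from mouse, rat or human (~0.5 mg/mL final) were incubated at 37°C with test compound at 1 μM final (0.6% ACN, 0.01% DMSO) in PBS pH 7.4 ± 0.05% PS80, with 1 mM NADPH or PBS.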

[4] = Hepatic microsomal stability, rat; assay type: in vitro ADME; conditions: rat, rat liver microsomes, pH 7.4
How it was run: as §1

[5] = cell-culture media with 10% FBS, 1 μM
[6] = test system: mouse plasma; conditions: 1 μM
[7] = test system: human liver microsomes; experiment: Hepatic microsomal stability, human; assay type: in vitro ADME; conditions: 1 μM; for t1/2: NADPH
How it was run: as §1

[8] = Hepatic microsomal stability, human; assay type: in vitro ADME; conditions: human, human liver microsomes, pH 7.4
How it was run: as §1

[9] = test system: PrP^Sc levels in ScN2a-cl3 cells; experiment: cells; assay type: cell-based, mouse
[10] = test system: mouse liver microsomes; experiment: Hepatic microsomal stability, mouse; assay type: in vitro ADME; conditions: 1 μM; for t1/2: NADPH
How it was run: as §1

[11] = Hepatic microsomal stability, mouse; assay type: in vitro ADME; conditions: mouse, mouse liver microsomes, pH 7.4
How it was run: as §1

[12] = mouse brain homogenate, 1 μM, corrected for dilution
[13] = 3-day multidose PK in liquid diet; assay type: in vivo, FVB mice
[14] = Single-dose oral gavage PK at 10 mg/kg; assay type: in vivo, FVB mice
How it was run: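 Female FVB mice (~25 g) were dosed at 10 mg/kg by oral gavage in 20% propylene glycol, 5% ethanol, 5% labrosol and 70% PEG400. Two mice per time point were killed by CO2 at 0.25, 0.5, 1, 2, 4, 6 and 24 h. Heparinized plasma and brain (diluted five-fold in water, homogenized) were assayed by LC/MS/MS.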

[15] = Single-dose IV PK at 1 mg/kg; assay type: in vivo, FVB mice; conditions: female, FVB, mouse, plasma, iv, 1 mg/kg
How it was run: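 Female FVB mice (~25 g) received 1 mg/kg by tail-vein injection in 10% DMSO in PEG400/water (1:1), 10% DMSO, or 10% ethanol in PEG400/water (1:1). Two mice per time point were killed by CO2 at 5 min and 0.25, 0.5, 1, 2, 4 and 6 h, and heparinized plasma was collected. After protein precipitation, samples were assayed by LC/MS/MS, and parameters came from noncompartmental sparse-sampling analysis.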

[16] = Solubility at pH 2, pH 7.4 and in FaSSIF; assay type: physicochemical; conditions: pH 7.4 (phosphate) buffer, room temperature overnight
[17] = Media solubility; assay type: physicochemical; conditions: media used in the cell-based assays, 10% FBS
[18] = test system: MDCK-MDR1 cells; experiment: Bidirectional MDCK-MDR1 cell permeability; assay type: in vitro ADME, canine; conditions: for Papp (A−B) / Papp (B−A): 10 μM, pH 7.4; for Efflux ratio: MDCK-MDR1 cells
[19] = female, FVB, mouse, brain, po, 10 mg/kg
[20] = female, FVB, mouse, plasma, po, 10 mg/kg

In the case of `C(=N\Nc1ccc(-c2cnco2)cc1)/c1ccncc1` [Compd B, (E)-5-(4-(2-(pyridin-4-ylmethylene)hydrazinyl)phenyl)oxazole, reference compound], the Deaths ([1]; 150 mg/kg/day for 8 days in liquid diet) is reported as “two of four mice”, the Lethal toxicity ([1]; 25, 50, and 100 mg/kg/day in liquid diet) is reported as “none showed lethal toxicity” and the “Unbound (%)” value [2] is reported as 2.1% and 2.10±1.11%. The t1/2 [3] was “relatively stable”, the half-life at 1 μM [4] was over 60 min and the remaining at 1 h, 1 μM [4] was 77%. The “Unbound (%)” value [5] was 37% and 36.5±3.30%, the “Unbound (%)” value [6] was 9% and 9.06±2.31% and the t1/2 [7] was “relatively stable”. The half-life at 1 μM [8] was over 60 min, the remaining at 1 h, 1 μM [8] was 68% and the EC50 ([9]; Mus musculus, 120 h) was 0.25 µM. The t1/2 [10] was “rapidly metabolized”, the half-life at 1 μM [11] was 30 min and the remaining at 1 h, 1 μM [11] was 29%. The “Unbound (%)” value [12] was 11% and 11.4±2.89%, the “AUC/EC50 ratios in brain and plasma, total concentration” value ([13]; 100 mg/kg/day for 3 days, AUC = C3-day × τ) was “greater than 100” and the “Brain and plasma concentrations (C3-day)” value ([13]; 25 and 50 mg/kg/day, 3 days in liquid diet) was “below the level of quantification”. The “%F (absolute oral bioavailability)” value ([14]; PO 10 mg/kg vs IV 1 mg/kg, plasma) was 24.8%, the “Brain/Plasma AUClast Ratio” value ([14]; PO 10 mg/kg, 10 mg/kg) was 0.51 and the AUC(0-t) [14, 19] was 1.06 ± 0.1 µM·h. For the same molecule, the Cmax [14, 19] was 460 ± 160 nM, the tmax [14, 19] was 120 min and the AUC(0-t) [14, 20] was 2.06 ± 0.06 µM·h. The Cmax [14, 20] was 830 ± 380 nM, the half-life [14, 20] was 60.6 min and the tmax [14, 20] was 30 min. For the same molecule, the Vd [15] was 1.53 L/kg and the clearance [15] was 76 mL/min/kg.
For `Cc1cccc(Nc2nc(-c3cc4ccccc4o3)cs2)n1` [IND22], the “% remaining after a 60-min incubation” value [3] was 64%, the t1/2 [3] was over 60 min and the “Solubility pH 7.4” value [16] was under 1 μM. For the same molecule, the “% remaining after a 60-min incubation” value [7] was 99%, the t1/2 [7] was over 60 min and the EC50 [9] was 1.46 µM. For the same molecule, the “% remaining after a 60-min incubation” value [10] was 40%, the t1/2 [10] was 49 min and the “Solubility Media” value [17] was 20 µM (≈ 6.15 µg/mL). The “Papp (A−B)” value [18] was 9.5 ×10⁻⁶ cm/s, the “Papp (B−A)” value [18] was 8.4 ×10⁻⁶ cm/s and the Efflux ratio [18] was 0.9.
For `Cc1ccc(Nc2nc(-c3ccc(OC(F)(F)F)cc3)cs2)nc1` [IND26], the EC50 [9] was over 10 µM.
`Cc1ccc(Nc2nc(-c3ccncc3)cs2)nc1` [IND29] showed an EC50 [9] of 1.57 µM.
In the case of `Cc1ccc(Nc2nc(-c3cc(-c4ccccc4)no3)cs2)nc1` [IND33], the “% remaining after a 60-min incubation” value [3] is reported as 73%, the “Solubility pH 7.4” value [16] is reported as under 1 μM and the “% remaining after a 60-min incubation” value [7] is reported as 42%. For the same molecule, the EC50 [9] was 0.94 µM, the “% remaining after a 60-min incubation” value [10] was 111% and the “Solubility Media” value [17] was 225 µM (≈ 75.2 µg/mL). The “Brain concentration (C3-day)” value ([13]; 130 mg/kg dose, 3 days in liquid diet) was ~ 30 μM, the “Papp (A−B)” value [18] was 6.8 ×10⁻⁶ cm/s and the “Papp (B−A)” value [18] was 8.3 ×10⁻⁶ cm/s. The Efflux ratio [18] was 1.2.
With `Cc1ccc(Nc2nc(-c3c(-c4ccccc4)noc3C)cs2)nc1` [IND36] the EC50 [9] was over 32 µM.
With `Cc1ccc(Nc2nc(-c3cccc(C#N)c3)cs2)nc1` [IND38] the EC50 [9] was 2.29 µM.
Work on `COc1ccc(-c2csc(Nc3cc(C)ccn3)n2)cc1OC` [IND42] yielded an EC50 [9] of 1 µM.
`COc1ccc(-c2csc(Nc3ccc(C(F)(F)F)cn3)n2)cc1OC` [IND43] showed an EC50 [9] of 2.53 µM.
With `COc1ccc(Nc2nc(-c3ccc(OC)c(OC)c3)cs2)nc1` [IND44] the “% remaining after a 60-min incubation” value [3] was 39%, the t1/2 [3] was 45 min and the “Solubility pH 7.4” value [16] was under 1 μM. For the same molecule, the “% remaining after a 60-min incubation” value [7] was 48%, the t1/2 [7] was 58 min and the “% remaining after a 60-min incubation” value [10] was 24%. The t1/2 [10] was 29 min.
With `COc1ccc(-c2csc(Nc3cc4ccccc4cn3)n2)cc1OC` [IND46] the “% remaining after a 60-min incubation” value [3] was 61%, the “Solubility pH 7.4” value [16] was under 1 μM and the “% remaining after a 60-min incubation” value [7] was 83%. For the same molecule, the “% remaining after a 60-min incubation” value [10] was 58% and the “Solubility Media” value [17] was 174 µM (≈ 63.2 µg/mL).
For `COc1ccc(-c2csc(Nc3ccc4ccccc4n3)n2)cc1OC` [IND47], the “% remaining after a 60-min incubation” value [3] was 50%, the “Solubility pH 7.4” value [16] was under 1 μM and the “% remaining after a 60-min incubation” value [7] was 113%. The EC50 [9] was 0.43 µM, the “% remaining after a 60-min incubation” value [10] was 56% and the “Solubility Media” value [17] was 52 µM (≈ 18.9 µg/mL). For the same molecule, the “Brain and plasma concentrations (C3-day)” value ([13]; 40, 80, 130 and 210 mg/kg/day, 3 days in liquid diet) was at most 1 µM, the “Papp (A−B)” value [18] was 9.2 ×10⁻⁶ cm/s and the “Papp (B−A)” value [18] was 8.9 ×10⁻⁶ cm/s. It also gave an Efflux ratio [18] of 1.
